Data taken from ChEMBL document CHEMBL1142148, “Antibiotic susceptibility profile of bifidobacteria as affected by oxgall, acid, and hydrogen peroxide stress” (2007).
≈ marks a conversion by molar mass, not a printed value.

Key:
Bifidobacterium bifidum [1] = test: Antimicrobial activity against 90 mins hydrogen peroxide-stressed Bifidobacterium bifidum BB12 after 18 hrs; format: functional
In short: (§1)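 Stress applied for 90 min at 37°C under anaerobic conditions, using MRS (initial pH 6.5) containing H2O2 at each strain's own inhibitory concentration. The H2O2 level was set beforehand by microplate tolerance testing. Challenged cells were regrown in MRS for 24 h (footnote: 18 h) before MIC testing by broth microdilution. Median of four repetitions.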

Bifidobacterium longum [2] = test: Antimicrobial activity against 90 mins hydrogen peroxide-stressed Bifidobacterium longum ATCC 15707 after 18 hrs; format: functional; in short: as §1
Bifidobacterium bifidum [3] = test: Antimicrobial activity against 90 mins hydrogen peroxide-stressed Bifidobacterium bifidum R0071 after 18 hrs; format: functional; in short: as §1
Bifidobacterium longum [4] = test: Antimicrobial activity against 90 mins oxgall-stressed Bifidobacterium longum P/N 601377 after 18 hrs; format: functional
In short: (§2)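 Cells pelleted from mid-log MRS culture and resuspended in MRS (initial pH 6.5) with 0.3% (wt/vol) oxgall for 90 min anaerobically at 37°C. They were then regrown in MRS pH 6.5 for 24 h (footnote: 18 h) anaerobically and tested for MIC by the same broth microdilution assay. Median of four repetitions.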

[5] = system: Bifidobacterium pseudolongum; test: Antimicrobial activity against 90 mins oxgall-stressed Bifidobacterium pseudolongum ATCC 25562 after 18 hrs; format: functional; in short: as §2
Bifidobacterium bifidum [6] = test: Antimicrobial activity against 90 mins oxgall-stressed Bifidobacterium bifidum ATCC 15696 after 18 hrs; format: functional; in short: as §2
Bifidobacterium animalis [7] = test: Antimicrobial activity against 60 min 1 M HCl-stressed Bifidobacterium animalis ATCC 27536 after 18 hrs; format: functional
In short: (§3)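 Mid-log MRS culture pelleted and resuspended in MRS broth brought to pH 2.0 with 1 M HCl, held anaerobically at 37°C for 60 min, then subcultured in MRS (pH 6.5) for 24 h anaerobically before MIC testing by broth microdilution (as for unstressed cells). Table footnote gives 18 h anaerobic regrowth after the stress. MIC is the median of four repetitions.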

Bifidobacterium longum [8] = test: Antimicrobial activity against 60 min 1 M HCl-stressed Bifidobacterium longum R0175 after 18 hrs; format: functional; in short: as §3
Bifidobacterium longum [9] = test: Antimicrobial activity against 90 mins oxgall-stressed Bifidobacterium longum ATCC 15707 after 18 hrs; format: functional; in short: as §2
Bifidobacterium longum [10] = test: Antimicrobial activity against Bifidobacterium longum P/N 601377; format: functional
In short: (§4)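 Broth microdilution in MRS plus 0.05% L-cysteine-HCl. Mid-log culture adjusted to OD650 0.1, giving about 2.5 × 10^4 to 5.0 × 10^4 CFU/well, then added to twofold serial dilutions of agent. Plates incubated anaerobically at 37°C for 18 h and read at OD650. MIC is the lowest concentration matching the uninoculated blank OD, taken as the median of four repeats.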

Bifidobacterium bifidum [11] = test: Antimicrobial activity against Bifidobacterium bifidum R0071; format: functional; in short: as §4
Bifidobacterium bifidum [12] = test: Antimicrobial activity against Bifidobacterium bifidum BB12; format: functional; in short: as §4
Bifidobacterium breve [13] = test: Antimicrobial activity against Bifidobacterium breve R0070; format: functional; in short: as §4
Bifidobacterium breve [14] = test: Antimicrobial activity against 90 mins hydrogen peroxide-stressed Bifidobacterium breve ATCC 15700 after 18 hrs; format: functional; in short: as §1
Bifidobacterium longum [15] = test: Antimicrobial activity against 90 mins hydrogen peroxide-stressed Bifidobacterium longum ATCC 15708 after 18 hrs; format: functional; in short: as §1
Bifidobacterium longum [16] = test: Antimicrobial activity against 90 mins hydrogen peroxide-stressed Bifidobacterium longum P/N 601377 after 18 hrs; format: functional; in short: as §1
Bifidobacterium animalis [17] = test: Antimicrobial activity against 90 mins hydrogen peroxide-stressed Bifidobacterium animalis ATCC 27536 after 18 hrs; format: functional; in short: as §1
Bifidobacterium bifidum [18] = test: Antimicrobial activity against 60 min 1 M HCl-stressed Bifidobacterium bifidum BB12 after 18 hrs; format: functional; in short: as §3
[19] = system: Bifidobacterium thermophilum; test: Antimicrobial activity against 90 mins oxgall-stressed Bifidobacterium thermophilum ATCC 25866 after 18 hrs; format: functional; in short: as §2
[20] = system: Bifidobacterium pseudolongum; test: Antimicrobial activity against 60 min 1 M HCl-stressed Bifidobacterium pseudolongum ATCC 25562 after 18 hrs; format: functional; in short: as §3
Bifidobacterium breve [21] = test: Antimicrobial activity against Bifidobacterium breve ATCC 15700; format: functional; in short: as §4
Bifidobacterium animalis [22] = test: Antimicrobial activity against Bifidobacterium animalis ATCC 27536; format: functional; in short: as §4
[23] = Antimicrobial activity against 90 mins oxgall-stressed Bifidobacterium infantis ATCC 15697 after 18 hrs; format: functional, Bifidobacterium longum subsp. infantis; conditions: Bifidobacterium longum; in short: as §2
Bifidobacterium longum [24] = test: Antimicrobial activity against Bifidobacterium longum ATCC 15708; format: functional; in short: as §4
Bifidobacterium bifidum [25] = test: Antimicrobial activity against 90 mins oxgall-stressed Bifidobacterium bifidum BB12 after 18 hrs; format: functional; in short: as §2
Bifidobacterium breve [26] = test: Antimicrobial activity against 60 min 1 M HCl-stressed Bifidobacterium breve ATCC 15700 after 18 hrs; format: functional; in short: as §3
Bifidobacterium longum [27] = test: Antimicrobial activity against Bifidobacterium longum ATCC 15707; format: functional; in short: as §4
Bifidobacterium bifidum [28] = test: Antimicrobial activity against 90 mins oxgall-stressed Bifidobacterium bifidum R0071 after 18 hrs; format: functional; in short: as §2
[29] = Antimicrobial activity against 60 min 1 M HCl-stressed Bifidobacterium infantis ATCC 15697 after 18 hrs; format: functional, Bifidobacterium longum subsp. infantis; conditions: Bifidobacterium longum; in short: as §3
Bifidobacterium longum [30] = test: Antimicrobial activity against 90 mins oxgall-stressed Bifidobacterium longum ATCC 15708 after 18 hrs; format: functional; in short: as §2
Bifidobacterium breve [31] = test: Antimicrobial activity against 90 mins hydrogen peroxide-stressed Bifidobacterium breve R0070 after 18 hrs; format: functional; in short: as §1
Bifidobacterium bifidum [32] = test: Antimicrobial activity against Bifidobacterium bifidum ATCC 15696; format: functional; in short: as §4
Bifidobacterium breve [33] = test: Antimicrobial activity against 90 mins oxgall-stressed Bifidobacterium breve R0070 after 18 hrs; format: functional; in short: as §2
Bifidobacterium bifidum [34] = test: Antimicrobial activity against 60 min 1 M HCl-stressed Bifidobacterium bifidum R0071 after 18 hrs; format: functional; in short: as §3
[35] = system: Bifidobacterium thermophilum; test: Antimicrobial activity against 90 mins hydrogen peroxide-stressed Bifidobacterium thermophilum ATCC 25866 after 18 hrs; format: functional; in short: as §1
Bifidobacterium longum [36] = test: Antimicrobial activity against 60 min 1 M HCl-stressed Bifidobacterium longum ATCC 15707 after 18 hrs; format: functional; in short: as §3
Bifidobacterium longum [37] = test: Antimicrobial activity against 90 mins oxgall-stressed Bifidobacterium longum R0175 after 18 hrs; format: functional; in short: as §2
Bifidobacterium animalis [38] = test: Antimicrobial activity against 90 mins oxgall-stressed Bifidobacterium animalis ATCC 27536 after 18 hrs; format: functional; in short: as §2
[39] = system: Bifidobacterium pseudolongum; test: Antimicrobial activity against Bifidobacterium pseudolongum ATCC 25562; format: functional; in short: as §4
Bifidobacterium longum [40] = test: Antimicrobial activity against 60 min 1 M HCl-stressed Bifidobacterium longum P/N 601377 after 18 hrs; format: functional; in short: as §3
Bifidobacterium longum [41] = test: Antimicrobial activity against Bifidobacterium longum R0175; format: functional; in short: as §4
[42] = Antimicrobial activity against Bifidobacterium infantis ATCC 15697; format: functional, Bifidobacterium longum subsp. infantis; conditions: Bifidobacterium longum; in short: as §4
Bifidobacterium breve [43] = test: Antimicrobial activity against 90 mins oxgall-stressed Bifidobacterium breve ATCC 15700 after 18 hrs; format: functional; in short: as §2
Bifidobacterium breve [44] = test: Antimicrobial activity against 60 min 1 M HCl-stressed Bifidobacterium breve R0070 after 18 hrs; format: functional; in short: as §3
[45] = system: Bifidobacterium thermophilum; test: Antimicrobial activity against 60 min 1 M HCl-stressed Bifidobacterium thermophilum ATCC 25866 after 18 hrs; format: functional; in short: as §3
[46] = system: Bifidobacterium thermophilum; test: Antimicrobial activity against Bifidobacterium thermophilum ATCC 25866; format: functional; in short: as §4
Bifidobacterium longum [47] = test: Antimicrobial activity against 90 mins hydrogen peroxide-stressed Bifidobacterium longum R0175 after 18 hrs; format: functional; in short: as §1

CN[C@@H]1[C@H](O[C@H]2[C@H](O[C@H]3[C@H](O)[C@@H](O)[C@H](N=C(N)N)[C@@H](O)[C@@H]3N=C(N)N)O[C@@H](C)[C@]2(O)C=O)O[C@@H](CO)[C@H](O)[C@H]1O [STREPTOMYCIN]
MIC (Bifidobacterium bifidum [1]): 250 µg/mL (≈ 430 µM)
MIC (Bifidobacterium longum [2]): 62.5 µg/mL (≈ 107 µM)
MIC (Bifidobacterium bifidum [3]): 250 µg/mL (≈ 430 µM)
MIC (Bifidobacterium longum [4]): 125 µg/mL (≈ 215 µM)
MIC [5]: 250 µg/mL (≈ 430 µM)
MIC (Bifidobacterium bifidum [6]): 1.9 µg/mL (≈ 3.27 µM)
MIC (Bifidobacterium animalis [7]): 125 µg/mL (≈ 215 µM)
MIC (Bifidobacterium longum [8]): 31.2 µg/mL (≈ 53.6 µM)
MIC (Bifidobacterium longum [9]): 62.5 µg/mL (≈ 107 µM)
MIC (Bifidobacterium longum [10]): 125 µg/mL (≈ 215 µM)
MIC (Bifidobacterium bifidum [11]): 250 µg/mL (≈ 430 µM)
MIC (Bifidobacterium bifidum [12]): 250 µg/mL (≈ 430 µM)
MIC (Bifidobacterium breve [13]): 15.6 µg/mL (≈ 26.8 µM)
MIC (Bifidobacterium breve [14]): 500 µg/mL (≈ 860 µM)
MIC (Bifidobacterium longum [15]): 500 µg/mL (≈ 860 µM)
MIC (Bifidobacterium longum [16]): 125 µg/mL (≈ 215 µM)
MIC (Bifidobacterium animalis [17]): 250 µg/mL (≈ 430 µM)
MIC (Bifidobacterium bifidum [18]): 125 µg/mL (≈ 215 µM)
MIC [19]: 250 µg/mL (≈ 430 µM)
MIC [20]: 250 µg/mL (≈ 430 µM)
MIC (Bifidobacterium breve [21]): 250 µg/mL (≈ 430 µM)
MIC (Bifidobacterium animalis [22]): 250 µg/mL (≈ 430 µM)
MIC [23]: 250 µg/mL (≈ 430 µM)
MIC (Bifidobacterium longum [24]): 250 µg/mL (≈ 430 µM)
MIC (Bifidobacterium bifidum [25]): 500 µg/mL (≈ 860 µM)
MIC (Bifidobacterium breve [26]): 125 µg/mL (≈ 215 µM)
MIC (Bifidobacterium longum [27]): 250 µg/mL (≈ 430 µM)
MIC (Bifidobacterium bifidum [28]): 125 µg/mL (≈ 215 µM)
MIC [29]: 250 µg/mL (≈ 430 µM)
MIC (Bifidobacterium longum [30]): 250 µg/mL (≈ 430 µM)
MIC (Bifidobacterium breve [31]): 250 µg/mL (≈ 430 µM)
MIC (Bifidobacterium bifidum [32]): 250 µg/mL (≈ 430 µM)
MIC (Bifidobacterium breve [33]): 125 µg/mL (≈ 215 µM)
MIC (Bifidobacterium bifidum [34]): 250 µg/mL (≈ 430 µM)
MIC [35]: 500 µg/mL (≈ 860 µM)
MIC (Bifidobacterium longum [36]): 250 µg/mL (≈ 430 µM)
MIC (Bifidobacterium longum [37]): 125 µg/mL (≈ 215 µM)
MIC (Bifidobacterium animalis [38]): 125 µg/mL (≈ 215 µM)
MIC [39]: 250 µg/mL (≈ 430 µM)
MIC (Bifidobacterium longum [40]): 62.5 µg/mL (≈ 107 µM)
MIC (Bifidobacterium longum [41]): 62.5 µg/mL (≈ 107 µM)
MIC [42]: 250 µg/mL (≈ 430 µM)
MIC (Bifidobacterium breve [43]): 250 µg/mL (≈ 430 µM)
MIC (Bifidobacterium breve [44]): 125 µg/mL (≈ 215 µM)
MIC [45]: 250 µg/mL (≈ 430 µM)
MIC [46]: 250 µg/mL (≈ 430 µM)
MIC (Bifidobacterium longum [47]): 250 µg/mL (≈ 430 µM)
